In brackets after ≈: the same amount, converted by molar mass. Activity calls are given as the source filed them. No cut-off for these calls is given here.
Columns and labels:
[1] = Cytotoxicity against human BC1 cells; type: functional; conditions: read-out: ED50 (the source's name)
[2] = tested on: Lu1; experiment: Cytotoxicity against human Lu1 cells; type: functional; conditions: read-out: ED50 (the source's name)
[3] = tested on: KB; experiment: Cytotoxicity against human KB cells; type: functional; conditions: read-out: ED50 (the source's name)
Outline: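 Parental (drug-sensitive) KB oral epidermoid carcinoma cells were exposed to test compound without vinblastine. Cytotoxicity is reported as ED50 in µg/mL.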

[4] = Cytotoxicity against human KBV1 cells in presence of vinblastine; type: functional; conditions: KB-V1, read-out: ED50 (the source's name)
Outline: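 Multidrug-resistant oral epidermoid carcinoma KB-V1 cells were incubated with test compound in the presence of vinblastine at 1.0 µg/mL. Cytotoxicity is reported as ED50 in µg/mL.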

[5] = Cytotoxicity against human KBV1 cells in absence of vinblastine; type: functional; conditions: KB-V1, read-out: ED50 (the source's name)
Outline: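 Multidrug-resistant oral epidermoid carcinoma KB-V1 cells were incubated with test compound alone, with no vinblastine added. Cytotoxicity is reported as ED50 in µg/mL.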

[6] = tested on: Col2; experiment: Cytotoxicity against human Col2 cells; type: functional; conditions: read-out: ED50 (the source's name)
[7] = tested on: LNCaP; experiment: Cytotoxicity against human LNCAP cells; type: functional; conditions: read-out: ED50 (the source's name)
[8] = tested on: ASK; experiment: Cytotoxicity against human ASK cells at 20 ug/mL; type: functional, cell-based

| SMILES | EC50 [1] [µg/mL] | EC50 [2] [µg/mL] | EC50 [3] [µg/mL] | EC50 [4] [µg/mL] | EC50 [5] [µg/mL] | EC50 [6] [µg/mL] | EC50 [7] [µg/mL] | Activity [8] |
| --- | --- | --- | --- | --- | --- | --- | --- | --- |
| COc1cc(/C=C\C(=O)O[C@H]2C[C@H]3C[C@H](OC(=O)c4ccccc4)[C@@H](C2)N3C)cc(OC)c1OC | > 20 | > 20 | > 20 | 0.3 | 3.5 (≈ 7.27 µM) | – | – | – |
| COc1cc(/C=C/C(=O)O[C@@H]2C[C@@H]3[C@@H](OC(=O)c4ccccc4)[C@@H](O)[C@H](C2)N3C)cc(OC)c1OC | > 20 | > 20 | > 20 | 0.3 | 2.6 (≈ 5.23 µM) | > 20 | 6.7 (≈ 13.5 µM) | inactive |
| CN1C2C[C@H](O)CC1[C@@H](OC(=O)c1ccccc1)C2 (some centres not stated) | > 20 | > 20 | > 20 | > 20 | > 20 | – | – | – |
| COc1cc(/C=C/C(=O)O[C@@H]2C[C@@H]3[C@@H](OC(=O)c4cc(OC)c(OC)c(OC)c4)[C@@H](O)[C@H](C2)N3C)cc(OC)c1OC | 6.1 (≈ 10.4 µM) | 14.6 (≈ 24.8 µM) | 12.6 (≈ 21.4 µM) | 6.6 | 20 (≈ 34 µM) | 10.4 (≈ 17.7 µM) | 15 (≈ 25.5 µM) | inactive |
| COc1cc(/C=C/C(=O)O[C@H]2C[C@H]3C[C@H](OC(=O)c4ccccc4)[C@@H](C2)N3C)cc(OC)c1OC | 15.3 (≈ 31.8 µM) | > 20 | 10.3 (≈ 21.4 µM) | 0.2 | 3.6 (≈ 7.48 µM) | 5.1 (≈ 10.6 µM) | 10 (≈ 20.8 µM) | inactive |
| COc1cc(/C=C/C(=O)O[C@@H]2C[C@@H]3[C@@H](OC(=O)c4ccccc4)[C@@H](OC(C)=O)[C@H](C2)N3C)cc(OC)c1OC | 14.6 (≈ 27.1 µM) | > 20 | 14.8 (≈ 27.4 µM) | 1.1 | 13.2 (≈ 24.5 µM) | > 20 | 14.9 (≈ 27.6 µM) | inactive |

Reference: ChEMBL document CHEMBL1148129, “Reversal of multidrug resistance by tropane alkaloids from the stems of Erythroxylum rotundifolium” (2002)
